Results as given in ChEMBL document CHEMBL2396633, “Effects of cytoprotective antioxidants on lymphocytes from representative mitochondrial neurodegenerative diseases” (Bioorg Med Chem, 2013).
Active and inactive are the calls of the source. The calls are words filed in the database; no cut-off is given here.

How the values were obtained:
[1] = Effect on total ATP level in CoQ10-deficient human GM17932 cells at 10 uM after 48 hrs by bioluminescence assay relative to control; type: functional
Method in brief: (§1)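 Lymphocytes were adapted to glucose-free RPMI with 25 mM galactose for at least one week. Cells at 2 × 10⁵ cells/mL were given compound at final 5, 10 or 25 µM for 48 h at 37 °C, 5% CO₂. Total intracellular ATP was measured by luciferase bioluminescence kit and expressed as % of untreated control.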

[2] = Inhibition of NADH-ubiquinone oxidoreductase in bovine heart mitochondria after 5 mins by spectrophotometric analysis; parameters: species or system Bos taurus
Method in brief: (§2)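 Bovine heart submitochondrial particles, 12 µg, incubated 5 min at 39 °C with compound in 50 mM phosphate pH 7.4, 0.25 M sucrose, 1 mM MgCl₂, 2 mM KCN, plus antimycin A. Reaction started with 50 µM NADH and 50 µM coenzyme Q₁; NADH loss read at 340 nm. K_I derived. Mean of three experiments in triplicate.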

[3] = system: CCRF-CEM; test: Antioxidant activity in human CCRF-CEM cells assessed as suppression of diethyl maleate-induced ROS generation at 0.25 to 2.5 uM preincubated for 18 hrs prior to diethyl maleate-challenge measured after 1 hr by FACS flow cytometric analysis in presence of DCFH-DA; type: functional, cell-based
Method in brief: (§3)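 Lymphocytes (Coriell, RPMI with 15% FBS) or CCRF-CEM cells (RPMI with 10% FBS), 2.5 × 10⁵ cells/mL, exposed to compounds for 18 h at 37 °C, then 5 mM diethyl maleate for 1 h. Cells washed in PBS, loaded with 10 µM DCFH-DA in PBS/10 mM glucose for 25 min at 37 °C in the dark. DCF read by flow cytometry (488 nm excitation, 530 nm emission). Mean ± S.E.M., three experiments in duplicate.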

[4] = species: Homo sapiens; test: Antioxidant activity in Alzheimer's disease patient AG06849 cells assessed as suppression of diethyl maleate-induced ROS generation at 0.025 to 2.5 uM preincubated for 18 hrs prior to diethyl maleate-challenge measured after 1 hr by FACS flow cytometric analysis in presence of DCFH-DA; type: functional; method in brief: as §3
[5] = species: Bos taurus; test: Inhibition of NADH oxidase activity of bovine heart mitochondrial […] at 1 uM after 5 mins by spectrophotometric analysis relative to control; values are per cent of control
[6] = Effect on total ATP level in CoQ10-deficient human GM17932 cells at 25 uM after 48 hrs by bioluminescence assay relative to control; type: functional; method in brief: as §1
[7] = Effect on total ATP level in Leber's optic atrophy disease patient GM10744 cells at 10 uM after 48 hrs by bioluminescence assay relative to control; type: functional, Homo sapiens; method in brief: as §1
[8] = species: Bos taurus; test: Inhibition of NADH-ubiquinone oxidoreductase in bovine heart mitochondria after 5 mins by spectrophotometric analysis relative to control; method in brief: as §2
[9] = Effect on total ATP level in Leber's optic atrophy disease patient GM10744 cells at 5 uM after 48 hrs by bioluminescence assay relative to control; type: functional, Homo sapiens; method in brief: as §1
[10] = species: Homo sapiens; test: Cytoprotective activity against diethyl maleate-induced oxidative stress in Leber's optic atrophy disease patient GM10744 cells assessed as cell viability at 0.5 uM preincubated for 15 hrs prior to diethyl maleate-challenge measured after 6 hrs by hemocytometer-based assay; type: functional
Method in brief: (§4)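 Cells seeded at 5 × 10⁵ cells/mL, preincubated with 0.5 or 2.5 µM compound at 37 °C, 5% CO₂, then given 5 mM diethyl maleate for 6 h. Viable cells counted by trypan blue exclusion on a hemocytometer. Viability expressed as % of untreated control. Three independent experiments in triplicate, mean ± S.E.M.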

[11] = species: Homo sapiens; test: Antioxidant activity in Leber's optic atrophy disease patient GM10744 cells assessed as suppression of diethyl maleate-induced ROS generation at 0.025 to 2.5 uM preincubated for 18 hrs prior to diethyl maleate-challenge measured after 1 hr by FACS flow cytometric analysis in presence of DCFH-DA; type: functional; method in brief: as §3
[12] = Effect on total ATP level in CoQ10-deficient human GM17932 cells at 5 uM after 48 hrs by bioluminescence assay relative to control; type: functional; method in brief: as §1
[13] = species: Homo sapiens; test: Cytoprotective activity against diethyl maleate-induced oxidative stress in Leigh's syndrome patient GM13740 cells assessed as cell viability at 0.5 uM preincubated for 15 hrs prior to diethyl maleate-challenge measured after 6 hrs by hemocytometer-based assay; type: functional; method in brief: as §4
[14] = system: GM15850; test: Effect on total ATP level in Friedreich's ataxia disease patient GM15850 cells at 5 uM after 48 hrs by bioluminescence assay relative to control; type: functional, Homo sapiens; method in brief: as §1
[15] = species: Bos taurus; test: Inhibition of NADH oxidase activity of bovine heart mitochondrial […] at 5 uM after 5 mins by spectrophotometric analysis relative to control; values are per cent of control
[16] = system: GM15850; test: Effect on total ATP level in Friedreich's ataxia disease patient GM15850 cells at 25 uM after 48 hrs by bioluminescence assay relative to control; type: functional, Homo sapiens; method in brief: as §1
[17] = system: GM15850; test: Effect on total ATP level in Friedreich's ataxia disease patient GM15850 cells at 10 uM after 48 hrs by bioluminescence assay relative to control; type: functional, Homo sapiens; method in brief: as §1
[18] = Effect on total ATP level in Leber's optic atrophy disease patient GM10744 cells at 25 uM after 48 hrs by bioluminescence assay relative to control; type: functional, Homo sapiens; method in brief: as §1
[19] = species: Bos taurus; test: Inhibition of NADH oxidase activity of bovine heart mitochondrial […] at 10 uM after 5 mins by spectrophotometric analysis relative to control; values are per cent of control
[20] = system: CCRF-CEM; test: Antioxidant activity in human CCRF-CEM cells assessed as suppression of diethyl maleate-induced ROS generation preincubated for 18 hrs prior to diethyl maleate-challenge measured after 1 hr by FACS flow cytometric analysis in presence of DCFH-DA; type: functional, cell-based; method in brief: as §3
[21] = system: GM15850; test: Cytoprotective activity against diethyl maleate-induced oxidative stress in Friedreich's ataxia disease patient GM15850 cells assessed as cell viability at 0.5 uM preincubated for 15 hrs prior to diethyl maleate-challenge measured after 6 hrs by hemocytometer-based assay; type: functional; details: Homo sapiens; method in brief: as §4
[22] = species: Homo sapiens; test: Cytoprotective activity against diethyl maleate-induced oxidative stress in Alzheimer's disease patient AG06849 cells assessed as cell viability at 0.5 uM preincubated for 15 hrs prior to diethyl maleate-challenge measured after 6 hrs by hemocytometer-based assay; type: functional; method in brief: as §4
[23] = system: CCRF-CEM; test: Cytoprotective activity against diethyl maleate-induced oxidative stress in human CCRF-CEM cells assessed as cell viability at 0.5 uM preincubated for 15 hrs prior to diethyl maleate-challenge measured after 6 hrs by hemocytometer-based assay; type: functional; method in brief: as §4
[24] = species: Homo sapiens; test: Cytoprotective activity against diethyl maleate-induced oxidative stress in Parkinson's disease patient GM15010 cells assessed as cell viability at 0.5 uM preincubated for 15 hrs prior to diethyl maleate-challenge measured after 6 hrs by hemocytometer-based assay; type: functional; method in brief: as §4
[25] = system: CCRF-CEM; test: Antioxidant activity in human CCRF-CEM cells assessed as suppression of diethyl maleate-induced ROS generation at 0.25 uM preincubated for 18 hrs prior to diethyl maleate-challenge measured after 1 hr by FACS flow cytometric analysis in presence of DCFH-DA; type: functional, cell-based; method in brief: as §3
[26] = system: CCRF-CEM; test: Antioxidant activity in human CCRF-CEM cells assessed as suppression of diethyl maleate-induced ROS generation at 2.5 uM preincubated for 18 hrs prior to diethyl maleate-challenge measured after 1 hr by FACS flow cytometric analysis in presence of DCFH-DA; type: functional, cell-based; method in brief: as §3
[27] = species: Homo sapiens; test: Cytoprotective activity against diethyl maleate-induced oxidative stress in Parkinson's disease patient GM15010 cells assessed as cell viability at 2.5 uM preincubated for 15 hrs prior to diethyl maleate-challenge measured after 6 hrs by hemocytometer-based assay; type: functional; method in brief: as §4
[28] = species: Homo sapiens; test: Cytoprotective activity against diethyl maleate-induced oxidative stress in Leigh's syndrome patient GM13740 cells assessed as cell viability at 2.5 uM preincubated for 15 hrs prior to diethyl maleate-challenge measured after 6 hrs by hemocytometer-based assay; type: functional; method in brief: as §4
[29] = system: GM15850; test: Effect on total ATP level in Friedreich's ataxia disease patient GM15850 cells after 48 hrs by bioluminescence assay; type: functional; details: Homo sapiens; method in brief: as §1
[30] = species: Homo sapiens; test: Effect on total ATP level in Leber's optic atrophy disease patient GM10744 cells after 48 hrs by bioluminescence assay; type: functional; method in brief: as §1
[31] = species: Homo sapiens; test: Cytoprotective activity against diethyl maleate-induced oxidative stress in Alzheimer's disease patient AG06849 cells assessed as cell viability at 2.5 uM preincubated for 15 hrs prior to diethyl maleate-challenge measured after 6 hrs by hemocytometer-based assay; type: functional; method in brief: as §4
[32] = species: Homo sapiens; test: Cytoprotective activity against diethyl maleate-induced oxidative stress in Leber's optic atrophy disease patient GM10744 cells assessed as cell viability at 2.5 uM preincubated for 15 hrs prior to diethyl maleate-challenge measured after 6 hrs by hemocytometer-based assay; type: functional; method in brief: as §4
[33] = species: Homo sapiens; test: Effect on total ATP level in CoQ10-deficient human GM17932 cells after 48 hrs by bioluminescence assay; type: functional; method in brief: as §1
[34] = system: CCRF-CEM; test: Antioxidant activity in human CCRF-CEM cells assessed as suppression of diethyl maleate-induced ROS generation at 0.025 to 2.5 uM preincubated for 18 hrs prior to diethyl maleate-challenge measured after 1 hr by FACS flow cytometric analysis in presence of DCFH-DA; type: functional, cell-based; method in brief: as §3
[35] = system: GM15850; test: Cytoprotective activity against diethyl maleate-induced oxidative stress in Friedreich's ataxia disease patient GM15850 cells assessed as cell viability at 2.5 uM preincubated for 15 hrs prior to diethyl maleate-challenge measured after 6 hrs by hemocytometer-based assay; type: functional; details: Homo sapiens; method in brief: as §4
[36] = system: CCRF-CEM; test: Cytoprotective activity against diethyl maleate-induced oxidative stress in human CCRF-CEM cells assessed as cell viability at 2.5 uM preincubated for 15 hrs prior to diethyl maleate-challenge measured after 6 hrs by hemocytometer-based assay; type: functional; method in brief: as §4

Row | SMILES | Activity [1] [%] | IC50 [2] [µM] | Ki [2] [µM] | Activity [4] | residual activity [5] [%] | Activity [6] [%] | Activity [7] [%] | Imax [8] [%] | Activity [9] [%] | Activity [10] | Activity [11] | Activity [12] [%] | Activity [13] | Activity [14] [%] | residual activity [15] [%] | Activity [16] [%] | Activity [17] [%] | Activity [18] [%] | residual activity [19] [%] | Activity [20] | other results
1 | CCCCCCCCCCc1nc(N(C)C)nc(C)c1O | 97.1 | 2 | 1.4 | Active | 35.4 | 72.4 | 75 | 88 | 95.6 | Active | Active | 105.2 | Active | 83.3 | 17.7 | 42.2 | 74.4 | 40.6 | 3.9 | Dose-dependent effect | Activity [3]: Active; Activity [21]: Active; Activity [22]: Active; Activity [23]: Active; Activity [24]: Active
2 | CCCCCCCCCCC1=C(C)C(=O)C(OC)=C(OC)C1=O [DECYLUBIQUINONE] | 86.2 | > 200 | > 200 | Active | 93 | 71.1 | 63.4 |  | 75.1 | Active | Active | 100 | Active | 92.8 | 82.4 | 62.7 | 76.4 | 47 | 61.5 | Dose-dependent effect | Activity [25]: Active; Activity [26]: Active; Activity [21]: Active; Activity [22]: Active; Activity [23]: Active; Activity [24]: Active
3 | Cc1nc(N(C)C)nc(CCCCCCCCCCO)c1O | 86.1 | 1 | 0.7 | Active | 50 | 46.4 | 45.6 | 85 | 75.5 |  | Active | 98.8 |  | 77.2 | 22 | 27.7 | 46.3 | 20.7 | 15 | Dose-dependent effect | Activity [25]: Active; Activity [26]: Active
4 | COC1=C(OC)C(=O)C(CCCCCCCCCCO)=C(C)C1=O [IDEBENONE] | 45.7 | 6 | 4 | Active | 57.4 | 1.6 | 29.9 | 84 | 55.7 | inactive | Active | 79.8 | inactive | 73 | 19.3 | 2.6 | 45.6 | 3 | 13.2 | Dose-dependent effect | Activity [27]: Active; Activity [28]: Active; Activity [29]: Dose-dependent effect; Activity [30]: Dose-dependent effect; Activity [31]: Active; Activity [32]: Active; Activity [33]: Dose-dependent effect; Activity [34]: Active; Activity [21]: inactive; Activity [22]: inactive; Activity [23]: inactive; Activity [35]: Active; Activity [36]: Active; Activity [24]: inactive
5 | CCCCCCCCCCCCCCCCc1nc(N(C)C)nc(C)c1O | 103 | 198 | 141 | Active | 96.2 | 95 | 95.6 | 84 | 102.7 | Active | Active | 108.2 | Active | 95.3 | 88.6 | 74.7 | 90.3 | 83.4 | 76.9 | Dose-dependent effect | Activity [3]: Active; Activity [21]: Active; Activity [22]: Active; Activity [23]: Active; Activity [24]: Active
